According to ChEMBL document CHEMBL2321837, “Discovery of novel inhibitors targeting the Mycobacterium tuberculosis O-acetylserine sulfhydrylase (CysK1) using virtual high-throughput screening” (Bioorg Med Chem Lett, 2013):
Converted amounts (≈) assume the structure as drawn.

What was measured:
[1] = Cytotoxicity against HEK293T cells assessed as growth inhibition at 25 uM by MTT assay relative to control; assay type: cell-based, HEK-293T; conditions: human, read-out: GI
[2] = target: T1, O-acetylserine sulfhydrylase (Mycobacterium tuberculosis, UniProt P9WP55); assay: Inhibition of Mycobacterium tuberculosis CysK1 using O-acetyl-L-serine as substrate assessed as L-cycteine formation after 5 mins by spectrophotometric analysis
Procedure, shortened: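 Dose–response: serial 1:3 dilutions prepared in 50% DMSO (final DMSO 5%). Final mix was 100 mM MOPS pH 7.0, 2 mM O-acetyl-L-serine, […] CysK1, preincubated 5 min at room temperature. The reaction was started with sodium sulphide (final 1 mM). Aliquots taken at time intervals were assayed for L-cysteine by acid-ninhydrin. Specific activity vs concentration was fitted to a sigmoid for IC50.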

[3] = tested on: Mycobacterium tuberculosis; assay: Antimycobacterial activity against Mycobacterium tuberculosis H37Rv ATCC 27294 assessed as growth inhibition by NCCLS agar dilution method; assay type: functional
Procedure, shortened: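 M. tuberculosis H37Rv (ATCC27294) agar dilution, compounds 50 to 0.78 µg/mL in duplicates. MIC taken as lowest concentration completely inhibiting growth; isoniazid and ethambutol as reference compounds.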

[4] = Cytotoxicity against HEK293T cells assessed as growth inhibition at 50 uM by MTT assay relative to control; assay type: cell-based, HEK-293T; conditions: human, read-out: GI
[5] = target: O-acetylserine sulfhydrylase (Mycobacterium tuberculosis) (UniProt P9WP55); assay: Inhibition of Mycobacterium tuberculosis CysK1 using O-acetyl-L-serine as substrate assessed as L-cycteine formation at 100 uM after 5 mins by spectrophotometric analysis relative to control
Procedure, shortened: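 Single-point screen of compounds at 100 µM. Assay mix (MOPS pH 7.0, O-acetyl-L-serine, CysK1) was preincubated 5 min at room temperature, then started with 1 mM sodium sulphide for 20 min. It was stopped with trichloroacetic acid (final 16.6%), then acid-ninhydrin reagent was added and heated at 96 °C for 10 min. After 1:1 ethanol dilution, OD was read at 560 nm; triplicates. Controls were DFSI tetrapeptide (100 µM, 100% inhibition) and no inhibitor (0%).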

[6] = target: T1, O-acetylserine sulfhydrylase; assay: Competitive inhibition of Mycobacterium tuberculosis CysK1
Procedure, shortened: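 Purified CysK1 preincubated 5 min at room temperature with 1:3 serial compound dilutions in 100 mM MOPS pH 7.0 and 2 mM O-acetyl-L-serine, 5% DMSO final. Reaction started with sodium sulphide (1 mM final); aliquots were taken at time intervals. L-cysteine was measured by acid-ninhydrin (96 °C, 10 min) at 560 nm. IC50 came from sigmoid fits of specific activity.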

Structure (SMILES)	inhibition at 25 µM [1] [%]	IC50 [2] [µM]	MIC [3] [µM]	inhibition at 50 µM [4] [%]	inhibition [5] [%]	Ki [6] [µM]
COc1ccc(C2NC(=S)N=C3C2C(=O)N=C2SC([N+](=O)[O-])=CN23)cc1 (stereo not drawn)	0.2	22.7	32.1 (≈ 12.5 µg/mL)	14.6	9.1	
O=C1N=C2C(C(=O)N=C3SC([N+](=O)[O-])=CN32)C(c2ccccc2C(F)(F)F)N1 (stereo not drawn)	5.7	17.7	7.6 (≈ 3.13 µg/mL)	13.1	13.8	
O=C1N=C2SC([N+](=O)[O-])=CN2C2=NC(=S)NC(c3cccc(Br)c3)C12 (stereo not drawn)	6		7.1 (≈ 3.11 µg/mL)	13.5	39.9	
NNC(=O)c1ccncc1 [ISONIAZID]			0.72 (≈ 0.0987 µg/mL)			
O=C1N=C2C(C(=O)N=C3SC([N+](=O)[O-])=CN32)C(c2ccccc2[N+](=O)[O-])N1 (stereo not drawn)	0		129 (≈ 50 µg/mL)	0	93	
CN(C)c1ccc(C2NC(=O)N=C3C2C(=O)N=C2SC([N+](=O)[O-])=CN23)cc1 (stereo not drawn)	0		32.4 (≈ 12.5 µg/mL)	4.9	92.7	
O=C1N=C2C(C(=O)N=C3SC([N+](=O)[O-])=CN32)C(c2cccc(Br)c2)N1 (stereo not drawn)	0		14.8 (≈ 6.25 µg/mL)	2.8	60.1	
O=C1N=C2SC([N+](=O)[O-])=CN2C2=NC(=S)NC(c3ccccc3)C12 (stereo not drawn)	0		69.6 (≈ 25 µg/mL)	25.3	90.4	
O=C1N=C2C(C(=O)N=C3SC([N+](=O)[O-])=CN32)C(c2ccccc2)N1 (stereo not drawn)	1.6		> 146	3.8	84.1	
Cc1ccc(C2NC(=S)N=C3C2C(=O)N=C2SC([N+](=O)[O-])=CN23)cc1 (stereo not drawn)	0		67 (≈ 25 µg/mL)	14.7	106	
O=C1N=C2SC([N+](=O)[O-])=CN2C2=NC(=S)NC(c3ccc(Cl)cc3)C12 (stereo not drawn)	7.4		15.9 (≈ 6.26 µg/mL)	14.6	102	
O=C1N=C2SC([N+](=O)[O-])=CN2C2=NC(=S)NC(c3ccccc3[N+](=O)[O-])C12 (stereo not drawn)	1	30.3	30.9 (≈ 12.5 µg/mL)	8.7	11.3	
Cc1ccccc1C1NC(=O)N=C2C1C(=O)N=C1SC([N+](=O)[O-])=CN12 (stereo not drawn)	6		70 (≈ 25 µg/mL)	20.4	103	
O=C1N=C2C(C(=O)N=C3SC([N+](=O)[O-])=CN32)C(c2ccccc2O)N1 (stereo not drawn)	0		69.6 (≈ 25 µg/mL)	0	107	
O=C1N=C2SC([N+](=O)[O-])=CN2C2=NC(=S)NC(c3ccc(Br)cc3)C12 (stereo not drawn)	2.5		28.5 (≈ 12.5 µg/mL)	6.5	65.6	
COc1cc(C2NC(=O)N=C3C2C(=O)N=C2SC([N+](=O)[O-])=CN23)ccc1O (stereo not drawn)	0		128 (≈ 50 µg/mL)	0	90.5	
COc1ccc(C2NC(=O)N=C3C2C(=O)N=C2SC([N+](=O)[O-])=CN23)cc1 (stereo not drawn)	0		134 (≈ 50 µg/mL)	7.3	93.9	

Structure (SMILES)	inhibition at 25 µM [1] [%]	IC50 [2] [µM]	MIC [3] [µM]	inhibition at 50 µM [4] [%]	inhibition [5] [%]	Ki [6] [µM]
O=C1N=C2C(C(=O)N=C3SC([N+](=O)[O-])=CN32)C(c2c(Cl)cccc2Cl)N1 (stereo not drawn)	0		121 (≈ 50 µg/mL)	0	57.8	
O=C1N=C2C(C(=O)N=C3SC([N+](=O)[O-])=CN32)C(c2ccc(Cl)cc2)N1 (stereo not drawn)	0		66.2 (≈ 25 µg/mL)	0	80	
CN(C)c1ccc(C2NC(=S)N=C3C2C(=O)N=C2SC([N+](=O)[O-])=CN23)cc1 (stereo not drawn)	8		15.5 (≈ 6.24 µg/mL)	26.8	100	
O=C1N=C2SC([N+](=O)[O-])=CN2C2=NC(=S)NC(c3ccccc3C(F)(F)F)C12 (stereo not drawn)	27.7		7.3 (≈ 3.12 µg/mL)	52.2	89.4	
CC[C@@H](CO)NCCN[C@@H](CC)CO [ETHAMBUTOL]			4.71 (≈ 0.962 µg/mL)			
Cc1ccc(C2NC(=O)N=C3C2C(=O)N=C2SC([N+](=O)[O-])=CN23)cc1 (stereo not drawn)	0		70 (≈ 25 µg/mL)	0	57.7	
Cc1ccccc1C1NC(=S)N=C2C1C(=O)N=C1SC([N+](=O)[O-])=CN12 (stereo not drawn)	3.6	17.7	33.5 (≈ 12.5 µg/mL)	18.8	15.9	
O=C1N=C2C(C(=O)N=C3SC([N+](=O)[O-])=CN32)C(c2ccc(F)cc2)N1 (stereo not drawn)	5.4		17.3 (≈ 6.25 µg/mL)	10.7	100	
O=C1N=C2SC([N+](=O)[O-])=CN2C2=NC(=S)NC(c3ccccc3O)C12 (stereo not drawn)	0.1		33.3 (≈ 12.5 µg/mL)	12	68.8	
CC[C@H](C)[C@H](NC(=O)[C@H](CO)NC(=O)[C@H](Cc1ccccc1)NC(=O)[C@@H](N)CC(=O)O)C(=O)O		7.4				5
O=C1N=C2SC([N+](=O)[O-])=CN2C2=NC(=S)NC(c3ccc(F)cc3)C12 (stereo not drawn)	30.6		16.6 (≈ 6.26 µg/mL)	43.4	60	
O=C1N=C2SC([N+](=O)[O-])=CN2C2=NC(=S)NC(c3ccc([N+](=O)[O-])cc3)C12 (stereo not drawn)	1.64		61.8 (≈ 25 µg/mL)	6.6	70.6	
COc1cc(C2NC(=S)N=C3C2C(=O)N=C2SC([N+](=O)[O-])=CN23)ccc1O (stereo not drawn)	0		123 (≈ 50 µg/mL)	1.35	89.2	
O=C1N=C2SC([N+](=O)[O-])=CN2C2=NC(=S)NC(c3c(Cl)cccc3Cl)C12 (stereo not drawn)	21.3		58.4 (≈ 25 µg/mL)	30.7	113	
O=C1N=C2C(C(=O)N=C3SC([N+](=O)[O-])=CN32)C(c2ccc([N+](=O)[O-])cc2)N1 (stereo not drawn)	2.6		129 (≈ 50 µg/mL)	9.4	54.7	
O=C1N=C2C(C(=O)N=C3SC([N+](=O)[O-])=CN32)C(c2ccc(Br)cc2)N1 (stereo not drawn)	6.1		29.6 (≈ 12.5 µg/mL)	11.2	89.1	
